Measurements from different studies.
Each line is one published result; the experiments were not run side by side.
Effect on: cell growth or viability

| Compound | cell line | technique | concentration | time | endpoint | value |
| --- | --- | --- | --- | --- | --- | --- |
| COc1ccc(S(=O)(=O)ON=C2C=C(C)C(=O)C(C)=C2)cc1 | PC-3 |  |  |  | CC50 | 4.74 µM |
| COc1cccc2c1C(=O)c1c(O)c3c(c(O)c1C2=O)C[C@@](O)(C(=O)CO)C[C@@H]3O[C@H]1C[C@H](N)[C@H](O)[C@H](C)O1 | HFF-1 | resazurin |  | 72 h | CC50 | 0.468 µM |
| O=C(O)c1ccc(P(c2ccccc2)c2ccccc2)cc1 | NIH3T3 | resazurin |  | 18 h | CC50 | 210 µg/mL |
| N=C(N)NCc1ccc(NC(=O)c2ccc(C(=O)Nc3ccc(C4=CCN(C(=N)N)CC4)cc3)cn2)cc1 | NIH3T3 | MTS |  | 24 h | CC50 | > 1170 µM |
| COc1cc(OC)cc([C@H]2C[C@@H](C)OC(=O)c3cc4ccccn4c32)c1 (racemic) | HFF-1 | resazurin |  | 72 h | CC50 | > 100 µM |
| O=C(CCl)Cn1nnc(-c2ccccc2)c1COC(=O)NCc1ccccc1 | HFF-1 | ATP luminescence |  | 48 h | CC50 | 20 µM |
| N=C(N)NCc1ccc(NC(=O)c2ccc(C(=O)Nc3ccc(C4=CCN(C(=N)N)CC4)nn3)cc2)cc1 | NIH3T3 | MTS |  | 24 h | CC50 | 231 µM |
| CCCCCCCCCCCCCCCc1ccc(CP(=O)(O)O)cc1 | Mm1 | trypan blue | 10 µM | 20 h | viability | > 93% |
